Data set [1] has as its system Escherichia coli. Briefly: Induction of mutagenicity in Escherichia coli BL21(DE3) expressing pRAC-gfp assessed as modulation of reporter protein GFP synthesis at 150 uM incubated for 1.5 hrs followed by plasmid maturation measured after 1.5 hrs by fluorophotometry relative to control. It is filed as toxicity.
Data set [2] is described as follows: Antiviral activity against Influenza virus A/California/07/09 (H1N1)pdm09 infected in MDCK cells assessed as inhibition of viral replication incubated for 1 hr prior to viral infection measured after 48 hrs by hemagglutination reaction. The format is functional, cell-based, Influenza A virus (A/California/07/2009(H1N1)). The procedure, abridged: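 MDCK monolayers in MEM were pre-incubated with compound for 1 h at 37 °C before infection, then held 48 h at 37 °C in 5% CO2. Virus yield was read by haemagglutination: equal volumes of supernatant and 1% chicken erythrocytes, 60 min at room temperature. Triplicates were run. EC50 was the concentration that halved virus production (0.3 log10 EID50 titre drop).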

Data set [3] can be described thus: Cytotoxicity against MDCK cells after 48 hrs by MTT assay. The format is cell-based, Canis lupus familiaris. The settings on record: dog, read-out: CTD50. In a few lines:
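MDCK cells were grown in MEM at 37 °C, 5% CO2 to a confluent monolayer. They were then exposed for 48 h to twofold dilutions (1000–4 µg/ml in MEM), washed twice with saline, and given MTT ([…] in saline) for 1 h. Formazan was dissolved in DMSO and OD read at 535 nm. Triplicates were run. CTD50 is the concentration halving OD versus control wells.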

Data set [4] can be described thus: Selectivity index, ratio of CTD50 for MDCK cells to EC50 for Influenza A virus California/07/09(H1N1) pdm09 infected in MDCK cells. It is filed as toxicity, cell-based. The settings on record: dog, read-out: Selectivity Index. The procedure, abridged:
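CTD50 came from MDCK cells given twofold dilutions (1000–4 µg/ml) in MEM for 48 h at 37 °C, 5% CO2. CTD50 was the concentration halving OD versus control. SI is CTD50 divided by EC50 from the haemagglutination-based antiviral assay.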

Data set [5] in a line: Toxicity in Escherichia coli BL21(DE3) expressing pET36b-gfp assessed as inhibition of IPTG-induced reporter protein GFP synthesis at 150 uM after 1.5 hrs by fluorophotometry relative to control. The note with it: Escherichia coli BL21(DE3) cells expressing pET36b-gfp, read-out: Activity. In a few lines: (§1)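 E. coli BL21(DE3) carrying the IPTG-inducible gfp plasmid was grown in LB at 37 °C with shaking to D600 0.4–0.5, then treated with compound for 1.5 h. OD600 and GFP emission 500–600 nm (excitation 491 nm) were read. Control cells were untreated, with 1 mM IPTG (final) added after 1.5 h. Fluorescence decreases of 20% and 50% versus control were counted as toxic and extremely toxic.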

The test system of data set [6] is Escherichia coli. The data set can be described thus: Induction of mutagenicity in Escherichia coli BL21(DE3) expressing pRAC-gfp assessed as induction of reporter protein GFP synthesis at 10 ug/ml incubated for 1.5 hrs followed by plasmid maturation measured after 1.5 hrs by fluorophotometry. It is filed as toxicity. The procedure, abridged: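 BL21(DE3) carried pRAC-gfp, with GFP under the Proteus mirabilis recA regulatory region. Cells were grown in LB at 37 °C with shaking to OD600 0.4–0.5, given compound, grown 1.5 h, then held 1.5 h at 4–6 °C for chromophore maturation. OD600 and GFP emission (500–600 nm, excitation 491 nm) were measured. Controls were water (negative) and nalidixic acid […] (positive). Result is % change in GFP versus control.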

Data set [7] has as its system Escherichia coli. Briefly: Induction of mutagenicity in Escherichia coli BL21(DE3) expressing pRAC-gfp assessed as modulation of reporter protein GFP synthesis at 2 uM incubated for 1.5 hrs followed by plasmid maturation measured after 1.5 hrs by fluorophotometry. The format is toxicity.
Data set [8] in a line: Toxicity in Escherichia coli BL21(DE3) expressing pET36b-gfp assessed as inhibition of IPTG-induced reporter protein GFP synthesis at 2 uM after 1.5 hrs by fluorophotometry relative to control. The note with it: Escherichia coli BL21(DE3) cells expressing pET36b-gfp, read-out: Activity. The procedure, abridged:
as §1

A further data set concerns U-937. The data set can be described thus: Cytotoxicity against human U937 cells after 72 hrs by MTT assay. The format is functional. In a few lines:
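Cells were grown in RPMI-1640 with 10% embryonic calf serum, 2 mmol/L L-glutamine, gentamicin and lincomycin. Compounds in DMSO were added, then 72 h at 37 °C, 5% CO2. Three wells per concentration, with untreated cells as control. 1% MTT for 4 h, DMSO for 15 min, OD 570 nm. CTD50 is the concentration killing 50% of cells.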

Structures can show the parent of a compound that is named as a salt.

Results on 15 molecules are retold here after ChEMBL document CHEMBL2440013, “New quaternary ammonium camphor derivatives and their antiviral activity, genotoxic effects and cytotoxicity” (Bioorg Med Chem, 2013).

With `CC[N+](CC)(CCCCCCCCCC[N+](CC)(CC)CC/N=C1\C[C@H]2CC[C@]1(C)C2(C)C)CC/N=C1\C[C@H]2CC[C@]1(C)C2(C)C`, in the data set with Escherichia coli [1], the Activity was determined as 70%. In addition, the EC50 in data set [2] (Influenza A virus, pdm09, MDCK) is 55.3 µM. In data set [3], the CC50 at 48 h was found to be 285 µM. The selectivity ratio in data set [4] came out at 5. Besides, the inhibition at 1.5 h, 150 µM in data set [5] amounted to 78%.

With `CC[N+](CC)(CCCCCCCCCCCC[N+](CC)(CC)CC/N=C1\C[C@H]2CC[C@]1(C)C2(C)C)CC/N=C1\C[C@H]2CC[C@]1(C)C2(C)C`, the Activity with Escherichia coli [1] is listed as 74%. Further, the EC50 in data set [2] (Influenza A virus, pdm09, MDCK) stood at 59.9 µM. Moreover, the CC50 at 48 h in [3] came out at 128 µM. Further, the selectivity ratio in data set [4] amounted to 2. Moreover, in data set [5], the inhibition at 1.5 h, 150 µM was 89%.

Turning to `CCn1cc(C(=O)O)c(=O)c2ccc(C)nc21` [NALIDIXIC ACID], the Activity in the data set on Escherichia coli [6] came out at 500%.

Take `NC12CC3CC(CC(C3)C1)C2` [AMANTADINE]: the EC50 in data set [2] (mdck) was found to be 64.2 µM. The CC50 at 48 h in data set [3] came out at 284 µM. Also, in data set [4], the selectivity ratio turned out to be 4.

For the molecule `CC[N+](CC)(CCCCCCCC[N+](CC)(CC)CC/N=C1\C[C@H]2CC[C@]1(C)C2(C)C)CC/N=C1\C[C@H]2CC[C@]1(C)C2(C)C`, the Activity in the data set with Escherichia coli [1] was found to be 57%. In data set [2] (Influenza A virus, pdm09, MDCK), the EC50 came out at 13.2 µM. Also, the CC50 at 48 h in [3] stood at 552 µM. Besides, in data set [4], the selectivity ratio turned out to be 42. The inhibition at 1.5 h, 150 µM in [5] was found to be 67%.

Consider `CC12CCC(CC1=O)C2(C)C` (single isomer, unassigned; (+)) [CAMPHOR], for which the EC50 in data set [2] (mdck) is 1640 µM. In [3], the CC50 at 48 h was 3290 µM. Also, in the data set on Escherichia coli [7], the Activity is reported as 5%. Further, the selectivity ratio in [4] was determined as 2. Besides, the inhibition at 1.5 h, 2 µM in data set [8] is 6%.

For `CCN(CC)CC/N=C1\C[C@H]2CC[C@]1(C)C2(C)C`, the EC50 in data set [2] (Influenza A virus, pdm09, MDCK) was determined as 10 µM. Also, the CC50 at 48 h in data set [3] is 807 µM. In addition, the selectivity ratio in data set [4] was 81.

Regarding `CC[N+](CC)(CCCCC[N+](CC)(CC)CC/N=C1\C[C@H]2CC[C@]1(C)C2(C)C)CC/N=C1\C[C@H]2CC[C@]1(C)C2(C)C`, the EC50 in data set [2] (Influenza A virus, pdm09, MDCK) is 14.7 µM. Besides, in data set [3], the CC50 at 48 h was found to be 1280 µM. Further, the selectivity ratio in [4] was 87.

Consider `CC(N)C1C[C@@H]2CC[C@H]1C2` (stereo partly specified) [DEITIFORIN], for which the CC50 at 48 h in data set [3] turned out to be 1270 µM.

Turning to `CC[N+](CC)(CC)CC/N=C1\C[C@H]2CC[C@]1(C)C2(C)C`, the 50% effective concentration (EC50) in [2] (Influenza A virus, pdm09, MDCK) was 140 µM. In data set [3], the CC50 at 48 h stood at 1780 µM. Besides, in data set [4], the selectivity ratio was 13.

Take `CC[N+](CC)(CCCCCC[N+](CC)(CC)CC/N=C1\C[C@H]2CC[C@]1(C)C2(C)C)CC/N=C1\C[C@H]2CC[C@]1(C)C2(C)C.[Br-].[Br-]`: the CTD50 in the data set with U-937 was determined as 82.1 µM. In [2] (Influenza A virus, pdm09, MDCK), the EC50 was 81.2 µM. For the same molecule, in [3], the CC50 at 48 h came out at 1710 µM. Further, the selectivity ratio in [4] is 21.

As to `CC[N+](CC)(CCCCCCCCC[N+](CC)(CC)CC/N=C1\C[C@H]2CC[C@]1(C)C2(C)C)CC/N=C1\C[C@H]2CC[C@]1(C)C2(C)C`, the Activity with Escherichia coli [1] is reported as 51%. Further, in [2] (Influenza A virus, pdm09, MDCK), the EC50 amounted to 6.9 µM. In addition, the CC50 at 48 h in data set [3] turned out to be 578 µM. Also, in data set [4], the selectivity ratio was 82. Also, in [5], the inhibition at 1.5 h, 150 µM was determined as 65%.

For the molecule `CC(N)C12CC3CC(CC(C3)C1)C2` (stereo unspecified) [RIMANTADINE HYDROCHLORIDE], the EC50 in data set [2] (Influenza A virus, pdm09, MDCK) is 67 µM. In data set [3], the CC50 at 48 h is 335 µM. Further, in data set [4], the selectivity ratio was determined as 5.

Consider `CC[N+](CC)(CC/N=C1\C[C@H]2CC[C@]1(C)C2(C)C)Cc1ccc(C[N+](CC)(CC)CC/N=C2\C[C@H]3CC[C@]2(C)C3(C)C)cc1`, for which the EC50 in [2] (Influenza A virus, pdm09, MDCK) came out at 43.4 µM. Moreover, in data set [3], the CC50 at 48 h is 1450 µM. In data set [4], the selectivity ratio is 33.

For the molecule `CC[N+](C)(CC)CC/N=C1\C[C@H]2CC[C@]1(C)C2(C)C`, in data set [2] (Influenza A virus, pdm09, MDCK), the concentration for a half-maximal effect (EC50) was found to be 40.4 µM. The CC50 at 48 h in data set [3] came out at 1890 µM.
